In ChEMBL document CHEMBL4715794, “Design, Synthesis, and Biological Evaluation of Novel Cyclic Adenosine-Inosine Monophosphate (cAIMP) Analogs That Activate Stimulator of Interferon Genes (STING)” (J Med Chem, 2016):
Active and inactive are the calls of the source. The calls are words filed in the database; no cut-off is given here.

Key:
[1] = molecular target: T1, Stimulator of interferon genes protein (Mus musculus, UniProt Q3TBT3); experiment: Activation of STING in mouse RAW-Lucia ISG cells assessed as induction of type I IFNs stimulation by measuring induction of IRF pathway incubated for 48 hrs by luciferase reporter gene assay; format: cell-based
T1 sequence (Q3TBT3 whole entry): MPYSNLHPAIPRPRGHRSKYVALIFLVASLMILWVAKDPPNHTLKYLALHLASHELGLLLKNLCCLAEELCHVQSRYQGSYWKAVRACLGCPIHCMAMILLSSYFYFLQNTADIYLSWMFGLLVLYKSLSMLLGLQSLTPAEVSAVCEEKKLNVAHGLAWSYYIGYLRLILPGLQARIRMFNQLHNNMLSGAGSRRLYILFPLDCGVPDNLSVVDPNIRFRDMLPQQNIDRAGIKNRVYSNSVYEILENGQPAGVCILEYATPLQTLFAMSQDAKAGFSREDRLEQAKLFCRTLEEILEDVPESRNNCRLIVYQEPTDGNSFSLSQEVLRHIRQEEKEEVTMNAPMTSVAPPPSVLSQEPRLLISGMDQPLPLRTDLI
How it was run: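 Cells (~100,000/well) stimulated 48 h at 37 °C, 5% CO2, with saline vehicle or compound in saline at seven concentrations. Luciferase reporter read with Quanti-Luc. EC50 from log(agonist) dose-response fit; mean ± SD of three independent experiments.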

[2] = Stability in presence of snake venom phosphodiesterase assessed as parent compound remaining level at 7 ug incubated for >2 hrs by HPLC analysis; format: ADME; conditions: at 7 µg
[3] = Stability in presence of snake venom phosphodiesterase assessed as parent compound remaining level at 7 ug incubated for 2 hrs by HPLC analysis; format: ADME; conditions: in vitro, at 7 µg
How it was run: (§1)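 7 µg of each CDN incubated at 37 °C in a water bath with 21 µL of enzyme solution (160 µg snake venom phosphodiesterase in PBS with 0.6 mM MgCl2), with water as the no-enzyme control. Aliquots were taken at time points from 0 to 2 h, heated at 100 °C for 2 min, frozen, then injected onto a C18 UHPLC column with UV detection to follow the parent compound.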

[4] = molecular target: T2, Stimulator of interferon genes protein (Homo sapiens, UniProt Q86WV6); experiment: Activation of STING in human blood assessed as induction of type I IFNs incubated for 18 to 20 hrs by QUANTI-Blue assay; format: tissue-based
T2 sequence (Q86WV6 whole entry): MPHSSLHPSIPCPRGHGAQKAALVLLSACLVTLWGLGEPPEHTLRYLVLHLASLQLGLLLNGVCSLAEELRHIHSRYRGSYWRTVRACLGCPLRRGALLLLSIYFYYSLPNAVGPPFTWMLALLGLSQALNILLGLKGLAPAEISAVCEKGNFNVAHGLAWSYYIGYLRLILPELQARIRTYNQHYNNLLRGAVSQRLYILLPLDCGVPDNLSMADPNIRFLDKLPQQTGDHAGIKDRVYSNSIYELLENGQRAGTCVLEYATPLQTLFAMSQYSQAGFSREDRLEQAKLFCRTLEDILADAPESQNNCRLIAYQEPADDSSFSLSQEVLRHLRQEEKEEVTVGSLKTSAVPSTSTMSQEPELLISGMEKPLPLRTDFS

[5] = molecular target: T3, Stimulator of interferon genes protein (Mus musculus) (UniProt Q3TBT3); experiment: Activation of STING in mouse RAW-Lucia ISG cells assessed as induction of type I IFNs stimulation by measuring induction of IRF pathway incubated for 48 hrs by luciferase reporter gene assay relative to 2',3'-cGAMP; format: cell-based; conditions: filed as activator
T3 sequence (whole entry): T1 sequence (Q3TBT3 whole entry)
How it was run: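 RAW-Lucia ISG cells (~100,000/well), 48 h at 37 °C, 5% CO2, compound in saline at seven concentrations, Quanti-Luc luciferase read-out. Emax taken as fitted top plateau, normalized to the 2',3'-cGAMP response in each assay; mean percentage ± SD of three independent experiments.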

RAW [6] = experiment: Induction of type I IFN production in mouse RAW-Lucia ISG-KO-STING cells at 0.08 to 60 ug/ml incubated for 48 hrs by luciferase reporter gene assay; format: functional, cell-based; conditions: dose 0.08-60 µg/ml
Nuclease P1 [7] = molecular target: T4, Nuclease P1 (Penicillium citrinum, UniProt P24289); experiment: Stability in presence of nuclease P1 assessed as parent compound remaining level at 7 ug incubated for 2 hrs by HPLC analysis; format: ADME; conditions: at 7 µg; for Stabilty: in vitro, 2 h
T4 sequence (P24289 whole entry): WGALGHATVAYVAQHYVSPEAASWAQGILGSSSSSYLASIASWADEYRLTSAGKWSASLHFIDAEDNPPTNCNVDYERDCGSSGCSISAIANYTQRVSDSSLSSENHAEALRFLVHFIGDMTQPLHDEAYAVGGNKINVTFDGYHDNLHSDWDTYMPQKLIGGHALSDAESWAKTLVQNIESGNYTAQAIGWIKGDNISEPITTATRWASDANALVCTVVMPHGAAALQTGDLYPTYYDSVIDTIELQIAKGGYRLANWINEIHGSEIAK
How it was run: (§2)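 7 µg CDN incubated at 37 °C with 2.5 mU NP1 in 30 mM acetate buffer, 2 mM ZnCl2, pH 5.3 (water control). Aliquots taken from 0 to 2 h, heated 100 °C for 2 min, frozen, then analysed by reverse-phase UPLC with UV detection.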

[8] = molecular target: T2, Stimulator of interferon genes protein; experiment: Activation of STING in human blood assessed as increase in IL-1 production at 10 ug/ml incubated for 18 to 20 hrs by QUANTI-Blue assay; format: tissue-based; conditions: filed as activator, time 18-20 hrs
How it was run: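 Whole blood from healthy donors, diluted 1:2 in RPMI with sodium pyruvate, incubated 18–20 h at 37 °C with CDN in saline. Supernatants assayed on HEK-Blue IL-1R reporter cells (~50,000/well, ~20 h, 37 °C), SEAP read with QUANTI-Blue. Fold induction over unstimulated; mean of fifteen donors over three experiments.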

Nuclease P1 [9] = molecular target: T4, Nuclease P1; experiment: Stability in presence of nuclease P1 assessed as half life at 7 ug incubated for 2 hrs by HPLC analysis; format: ADME; conditions: nuclease P1 (isolated enzyme), dose 7 µg; how it was run: as §2
[10] = system: snake venom phosphodiesterase; experiment: (§3) Stability in presence of snake venom phosphodiesterase assessed as parent compound degradation at 7 ug incubated for 2 hrs by HPLC analysis; format: ADME; conditions: snake venom phosphodiesterase, read-out: Drug degradation; how it was run: as §1
[11] = as §3; format: ADME; conditions: in vivo, 2 h; how it was run: as §1
[12] = molecular target: T5, ENPP1 (ectonucleotide pyrophosphatase/phosphodiesterase family member 1) (Homo sapiens, UniProt P22413); experiment: Stability in presence of ENPP1 ( unknown origin) assessed as half life by HPLC analysis; conditions: ENPP1 (isolated enzyme, unknown origin)
T5 sequence (P22413 whole entry): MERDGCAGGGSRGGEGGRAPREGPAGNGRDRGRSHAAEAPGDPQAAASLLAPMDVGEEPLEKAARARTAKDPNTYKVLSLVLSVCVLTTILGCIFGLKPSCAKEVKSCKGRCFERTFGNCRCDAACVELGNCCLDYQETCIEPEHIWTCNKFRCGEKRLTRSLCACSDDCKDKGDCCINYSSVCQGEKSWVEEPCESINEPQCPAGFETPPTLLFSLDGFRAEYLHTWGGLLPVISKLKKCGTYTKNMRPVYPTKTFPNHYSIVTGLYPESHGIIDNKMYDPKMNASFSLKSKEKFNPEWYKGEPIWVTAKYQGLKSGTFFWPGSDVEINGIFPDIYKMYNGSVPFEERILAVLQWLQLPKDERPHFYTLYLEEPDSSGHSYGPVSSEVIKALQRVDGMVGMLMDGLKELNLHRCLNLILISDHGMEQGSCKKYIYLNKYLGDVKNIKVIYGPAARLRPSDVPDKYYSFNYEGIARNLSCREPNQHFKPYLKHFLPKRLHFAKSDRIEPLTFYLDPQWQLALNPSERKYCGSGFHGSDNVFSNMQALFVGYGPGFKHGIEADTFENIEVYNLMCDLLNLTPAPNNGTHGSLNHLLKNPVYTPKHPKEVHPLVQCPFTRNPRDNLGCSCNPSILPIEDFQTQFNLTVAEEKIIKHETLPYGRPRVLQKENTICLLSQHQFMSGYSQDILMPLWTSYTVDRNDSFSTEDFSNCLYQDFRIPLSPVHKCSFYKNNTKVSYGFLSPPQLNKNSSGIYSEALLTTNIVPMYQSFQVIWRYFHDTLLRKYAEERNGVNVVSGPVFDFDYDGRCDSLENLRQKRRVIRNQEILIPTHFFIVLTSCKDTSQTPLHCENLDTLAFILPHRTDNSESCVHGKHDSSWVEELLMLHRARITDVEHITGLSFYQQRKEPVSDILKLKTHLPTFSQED

RAW [13] = experiment: Induction of type I IFN production in mouse RAW-Lucia ISG-KO-STING cells at 0.08 to 100 ug/ml incubated for 48 hrs by luciferase reporter gene assay; format: functional, cell-based; conditions: dose 0.08-100 µg/ml

| SMILES | EC50 [1] | Stabilty [3] | EC50 [4] | Emax [5] | Activity (RAW [6]) | other results |
| --- | --- | --- | --- | --- | --- | --- |
| Nc1ncnc2c1ncn2[C@H]1C[C@@H]2OP(=O)(S)OC[C@H]3O[C@@H](n4cnc5c(O)ncnc54)[C@H](F)[C@@H]3OP(=O)(S)OC[C@H]2O1 (stereo partly specified) | 2.2 µM | Stable | 4.7 µM | 83% | inactive | Stabilty [2]: Stable |
| Nc1ncnc2c1ncn2[C@H]1C[C@@H]2OP(=O)(O)OC[C@H]3O[C@@H](n4cnc5c(O)ncnc54)[C@H](F)[C@@H]3OP(=O)(O)OC[C@H]2O1 | 5 µM | Stable | 2.8 µM | 93% | inactive | – |
| Nc1ncnc2c1ncn2[C@@H]1O[C@@H]2COP(=O)(S)O[C@H]3[C@@H](F)[C@H](n4cnc5c(O)ncnc54)O[C@@H]3COP(=O)(S)O[C@H]2[C@H]1F (stereo partly specified) | 0.6 µM | Stable | 0.4 µM | 104% | inactive | Stabilty [2]: Stable; Stabilty (Nuclease P1 [7]): Stable; Activity [8]: Active |
| Nc1ncnc2c1ncn2[C@@H]1O[C@@H]2COP(=O)(O)O[C@H]3[C@@H](O)[C@H](n4cnc5c(O)ncnc54)O[C@@H]3COP(=O)(O)O[C@@H]1[C@@H]2O | – | – | – | 85% | inactive | – |
| Nc1ncnc2c1ncn2[C@@H]1O[C@@H]2COP(=O)(O)O[C@H]3[C@@H](F)[C@H](n4cnc5c(O)ncnc54)O[C@@H]3COP(=O)(O)O[C@H]2[C@H]1F | 5.1 µM | Stable | 0.7 µM | 90% | inactive | Stabilty (Nuclease P1 [7]): Stable; Activity [8]: Active |
| Nc1ncnc2c1ncn2[C@H]1C[C@@H]2OP(=O)(O)OC[C@H]3O[C@@H](n4cnc5c(O)ncnc54)C[C@@H]3OP(=O)(O)OC[C@H]2O1 | 11.6 µM | Stable | 9.9 µM | 91% | inactive | half-life at 7 ug (Nuclease P1 [9]): 5.7 min; metabolised at 2 h, 7 ug [10]: < 40% |
| Nc1ncnc2c1ncn2[C@@H]1O[C@@H]2COP(=O)(O)O[C@H]3[C@@H](O)[C@H](n4cnc5c(O)ncnc54)O[C@@H]3COP(=O)(O)O[C@H]2[C@H]1O | – | – | – | 107% | inactive | half-life at 7 ug (Nuclease P1 [9]): 23.1 min; Stabilty [11]: Unstable |
| Nc1ncnc2c1ncn2[C@@H]1O[C@@H]2COP(=O)(O)O[C@@H]3[C@H](O)[C@@H](COP(=O)(O)O[C@@H]1[C@@H]2O)O[C@H]3n1cnc2c(O)ncnc21 | – | – | – | 95% | inactive | – |
| Nc1ncnc2c1ncn2[C@@H]1O[C@@H]2COP(=O)(S)O[C@H]3[C@@H](O)[C@H](n4cnc5c(O)ncnc54)O[C@@H]3COP(=O)(S)O[C@H]2[C@H]1O (stereo partly specified) | 4 µM | Stable | 10.6 µM | 115% | inactive | Stabilty (Nuclease P1 [7]): Stable |
| Nc1nc2c(ncn2[C@@H]2O[C@@H]3COP(=O)(O)O[C@H]4[C@@H](O)[C@H](n5cnc6c(N)ncnc65)O[C@@H]4COP(=O)(O)O[C@@H]2[C@@H]3O)c(=O)[nH]1 | – | Stable | – | – | inactive | half-life [12]: 60 min; remaining at 2 h, 7 ug (Nuclease P1 [7]; nuclease P1 (isolated enzyme), time 2 hrs, read-out: Stabilty): 83% |
| Nc1ncnc2c1ncn2[C@@H]1O[C@@H]2COP(=O)(O)O[C@H]3C[C@H](n4cnc5c(O)ncnc54)O[C@@H]3COP(=O)(O)O[C@H]2[C@H]1F | 9.1 µM | – | 3.6 µM | 99% | inactive | – |
| Cc1ccc2c(=O)c3cccc(CC(=O)O)c3oc2c1C | – | – | – | – | – | Activity (RAW [13]): inactive |
| Nc1nc2c(ncn2[C@@H]2O[C@@H]3COP(=O)(O)O[C@H]4[C@@H](O)[C@H](n5cnc6c(N)ncnc65)O[C@@H]4COP(=O)(O)O[C@@H]2C3)c(=O)[nH]1 | – | – | – | – | – | half-life [12]: 60 min |
| Nc1ncnc2c1ncn2[C@@H]1O[C@@H]2COP(=O)(O)O[C@@H]3[C@H](O)[C@@H](COP(=O)(O)O[C@H]2[C@H]1O)O[C@H]3n1cnc2c(=O)[nH]cnc21 | 6.1 µM | – | – | 85% | inactive | half-life at 7 ug (Nuclease P1 [9]): 7.1 min |
